Assay [1] in a line: PMA/ionomycin-induced NF-kB reporter inhibitors, Jurkat retest, confirmation, T-cell NF-kB inhibitor project, cell-based, luminescence, single concentration (AID 435020).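 Note: plate controls were PMA/ionomycin stimulated DMSO wells for no effect and unstimulated DMSO wells for full effect.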 The note with it: Jurkat NF-kB luciferase, 16 h, at 4 µM, hits give high values.
For assay [2], the target named is Sentrin-specific protease 8 (Homo sapiens) (UniProt Q96LD8). Put plainly: SENP8 protease inhibitors, retest, confirmation, biochemical, luminescence, single concentration (AID 488912;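 active = mean inhibition across replicates above about 50%, limit read from the data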). The conditions noted are these: Recombinant SENP8, Z-RLRGG-aminoluciferin luminescence, 60 min; at 12.5 µM; hits give high values.
Sentrin-specific protease 8 (Homo sapiens), sequence (Q96LD8 whole entry, looked up): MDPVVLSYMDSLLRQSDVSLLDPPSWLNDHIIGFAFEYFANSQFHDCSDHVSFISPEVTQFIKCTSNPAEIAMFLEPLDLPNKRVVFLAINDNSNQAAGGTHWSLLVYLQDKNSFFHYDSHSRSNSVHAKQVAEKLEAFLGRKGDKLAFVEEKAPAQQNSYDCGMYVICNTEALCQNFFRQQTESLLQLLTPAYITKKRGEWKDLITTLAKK
Assay [3] has as its target Sentrin-specific protease 6 (Homo sapiens) (UniProt Q9GZR1). The assay can be described thus: SENP6 protease inhibitors, confirmation, biochemical, luminescence, single concentration (AID 488915;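 active = mean inhibition above about 50% in the one-dose retest, limit read from the data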). The conditions noted are these: recombinant SENP6, Z-RLRGG-aminoluciferin luminescence; at 12.5 µM; hits give high values.
The target in assay [4] is Sentrin-specific protease 7 (Homo sapiens) (UniProt Q9BQF6). Put plainly: SENP7 protease inhibitors, retest, confirmation, biochemical, luminescence, single concentration (AID 488917;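 active = mean inhibition above about 50% in the one-dose retest, limit read from the data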). The conditions noted are these: recombinant SENP7, Z-RLRGG-aminoluciferin luminescence, 40 min; at 12.5 µM; hits give high values.
Sentrin-specific protease 7 (Homo sapiens), sequence (Q9BQF6 706-1050 limits assumed): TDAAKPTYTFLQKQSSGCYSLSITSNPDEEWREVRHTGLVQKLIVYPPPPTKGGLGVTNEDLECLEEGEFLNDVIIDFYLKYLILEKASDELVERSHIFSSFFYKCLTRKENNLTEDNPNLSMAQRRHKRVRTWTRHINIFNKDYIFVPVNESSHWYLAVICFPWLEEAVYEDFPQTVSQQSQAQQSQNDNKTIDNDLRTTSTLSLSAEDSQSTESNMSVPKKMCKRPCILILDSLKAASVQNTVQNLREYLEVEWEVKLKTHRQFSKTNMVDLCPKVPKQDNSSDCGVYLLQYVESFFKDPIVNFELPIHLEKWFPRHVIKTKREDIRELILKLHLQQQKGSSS
The next assay addresses Caspase-3 (Homo sapiens) (UniProt P42574). Put plainly: caspase-3 protease inhibitors, confirmation, selectivity assay for SENP inhibitor project, biochemical, single concentration (AID 488918;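 active = mean inhibition above about 50%, limit read from the data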;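 note: plate controls were enzyme with DMSO for no effect and wells without caspase-3 for full effect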). The conditions noted are these: purified caspase-3, Z-DEVD-aminoluciferin luminescence, 60 min; at 12.5 µM; hits give high values.
Assay [5] is described as follows: luciferase luminescence interference by compounds, confirmation, artefact control for SENP inhibitor project, biochemical, single concentration, SENP8 reaction pre-completed (AID 488919;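 active = mean inhibition above about 50% when retested at one dose, limit read from the data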;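 note: plate controls were DMSO wells with completed reaction for no effect and substrate without enzyme for full effect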). The note with it: Pre-incubated SENP8/Z-RLRGG-aminoluciferin, at 12.5 µM, hits give high values.
Assay [6] is described as follows: activators of apoptotic CHOP UPR arm, confirmation, cell-based, CHO-CHOP luciferase reporter, single concentration (AID 463112; in the data active = activation above about 33%;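 note: 0% = DMSO wells and 100% = tunicamycin 10 µg/mL wells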). The conditions noted are these: CHO-CHOP cells, CHOP-luciferase reporter luminescence; at 10 µM; hits give high values; percent of tunicamycin response, DMSO as zero. An outline of the steps: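 assay system = CHO-CHOP luciferase reporter cell line | compound dosing = 10 µM single point, 0.5% DMSO | times = overnight cell seeding before dosing, 6 h compound exposure at 37 °C | signal = luciferase luminescence measured with Steady-Glo reagent | controls = tunicamycin 10 µg/mL as high control, DMSO alone as low control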

The values below come from PubChem BioAssay.

The list shows a part of the results. Calls of active or inactive are those of the source.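 Rule for the calls, unless noted: active = inhibition reaching about 45% at 4 µM in either replicate (limit read from the data); inactive = the rest.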

Caspase-3 (Homo sapiens), sequence (P42574 28-227 limits assumed): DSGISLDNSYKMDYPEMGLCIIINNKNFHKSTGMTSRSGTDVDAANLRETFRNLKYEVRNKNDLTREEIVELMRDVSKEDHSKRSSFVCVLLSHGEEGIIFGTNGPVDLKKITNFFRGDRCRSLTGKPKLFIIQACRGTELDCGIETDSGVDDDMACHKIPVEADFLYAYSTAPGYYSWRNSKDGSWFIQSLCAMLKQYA
Sentrin-specific protease 6 (Homo sapiens), sequence (Q9GZR1 628-1112 limits assumed): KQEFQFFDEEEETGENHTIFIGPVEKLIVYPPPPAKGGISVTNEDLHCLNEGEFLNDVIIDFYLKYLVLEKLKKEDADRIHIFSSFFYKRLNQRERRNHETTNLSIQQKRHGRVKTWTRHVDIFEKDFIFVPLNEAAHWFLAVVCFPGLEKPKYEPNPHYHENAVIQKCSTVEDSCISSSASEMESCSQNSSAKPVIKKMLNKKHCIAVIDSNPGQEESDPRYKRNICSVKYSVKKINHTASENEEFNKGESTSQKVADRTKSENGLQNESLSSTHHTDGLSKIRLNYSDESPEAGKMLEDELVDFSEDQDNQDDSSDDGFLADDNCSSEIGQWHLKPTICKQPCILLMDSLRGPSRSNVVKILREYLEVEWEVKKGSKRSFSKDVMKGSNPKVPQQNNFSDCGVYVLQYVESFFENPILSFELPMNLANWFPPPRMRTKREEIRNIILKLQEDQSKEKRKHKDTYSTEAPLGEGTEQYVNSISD

Regarding `N#Cc1ccc(C2N=C(c3ccccc3)NO2)cc1` (configuration not stated), the inhibition (usually the relative decrease from the control value, in per cent) was -93.9% (inactive) in assay [1]; 24.2% (inactive) in assay [2]; 9.2% (inactive) in assay [3]; 22.5% (inactive) in assay [4]; 13.1% (inactive) with Caspase-3 (Homo sapiens); 2.1% (inactive) in assay [5].
As to `O=C(NCC#CCSc1nnc(-c2cccc3ccccc23)o1)c1cccs1`, the inhibition in assay [1] is 62.8% (active).
Regarding `Cn1c(-c2ccc(C(=O)c3ccccc3)s2)nc2ccccc21`, the inhibition was -108% (inactive) in assay [1]; 0% (inactive) in assay [2]; 11.3% (inactive) in assay [3]; 17.8% (inactive) in assay [4]; 23% (inactive) with Caspase-3 (Homo sapiens); 8.8% (inactive) in assay [5].
Take `Oc1ccc(/C=N/Nc2ccc(C(F)(F)F)cn2)cc1O`: the inhibition in assay [1] was -7.8% (inactive). The activation in assay [6] is 68.9% (active).
Take `Cn1nccc1C(=O)NC1CCCc2c1cnn2-c1ccccc1F` (configuration not stated): the inhibition in assay [1] is 68.1% (active).
Take `COc1cc(SC)ccc1C(=O)NCCOc1ccccc1Cl`: the inhibition in assay [1] is -81.7% (inactive).
With `COc1ccc(N=C(C)c2sc3ccccc3c2O)cc1`, the inhibition in assay [1] is -7.85% (inactive); in assay [2], 16.5% (inactive); in assay [3], 19.5% (inactive); in assay [4], 14.7% (inactive); with Caspase-3 (Homo sapiens) it was 9.6% (inactive); in assay [5], -5.1% (inactive).
Take `Cc1cccc(NS(=O)(=O)c2ccc(-c3cnc(C4CC4)o3)cc2)c1`: in assay [1], the inhibition is 53.5% (active).
In the case of `Cc1noc(C)c1/C=N/Nc1ccc2ccccc2n1`, the inhibition is -102% (inactive) in assay [1]; -12.5% (inactive) in assay [2]; -9% (inactive) in assay [3]; 6.7% (inactive) in assay [4]; 6.2% (inactive) with Caspase-3 (Homo sapiens); -1.9% (inactive) in assay [5].
With `O=C(CCNC(=O)c1ccc(Br)cc1)Nc1cccc(S(=O)(=O)N2CCCCC2)c1`, the inhibition in assay [1] is 0.65% (inactive).
As for `Cc1ccc2cc3cc(C(=O)N4CCCCCC4)oc3nc2c1`, the inhibition in assay [1] was -90.9% (inactive); in assay [2], 41.9% (inactive); in assay [3], 47.9% (inactive); in assay [4] it was 79.7% (active); with Caspase-3 (Homo sapiens), 62.2% (active); in assay [5] it was 47.7% (inactive).
